Structures are written as SMILES. pIC50: −log10 of the molar value. Activity calls are given as the source filed them. The calls are words filed in the database; no cut-off is given here.

Test [1] deals with T1, DNA topoisomerase 1 (Homo sapiens) (UniProt P11387).
T1 sequence (whole entry): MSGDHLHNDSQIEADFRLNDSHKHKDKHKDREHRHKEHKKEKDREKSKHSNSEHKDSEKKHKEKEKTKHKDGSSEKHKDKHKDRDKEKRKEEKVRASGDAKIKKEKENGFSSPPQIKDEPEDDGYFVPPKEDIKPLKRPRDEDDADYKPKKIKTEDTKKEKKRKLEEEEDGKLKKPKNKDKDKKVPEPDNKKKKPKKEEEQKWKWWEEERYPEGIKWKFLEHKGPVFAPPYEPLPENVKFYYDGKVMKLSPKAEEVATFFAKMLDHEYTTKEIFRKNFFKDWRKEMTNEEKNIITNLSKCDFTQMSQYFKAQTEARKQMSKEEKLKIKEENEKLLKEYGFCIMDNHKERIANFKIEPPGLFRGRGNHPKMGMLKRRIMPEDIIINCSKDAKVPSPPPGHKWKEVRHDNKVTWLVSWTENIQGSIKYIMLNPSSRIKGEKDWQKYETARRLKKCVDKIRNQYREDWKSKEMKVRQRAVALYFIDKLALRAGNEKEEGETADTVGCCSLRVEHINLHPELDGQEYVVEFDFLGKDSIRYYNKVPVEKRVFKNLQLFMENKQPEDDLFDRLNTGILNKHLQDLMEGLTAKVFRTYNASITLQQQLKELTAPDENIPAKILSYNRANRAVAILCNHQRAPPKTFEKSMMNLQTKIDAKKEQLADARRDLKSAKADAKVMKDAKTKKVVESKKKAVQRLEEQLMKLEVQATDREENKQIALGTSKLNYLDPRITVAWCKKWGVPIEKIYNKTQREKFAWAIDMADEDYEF
Nature of the test: Inhibition of human recombinant Top1-mediated DNA cleavage by polyacrylamide gel electrophoresis relative to camptothecin. Also noted: concentration or dose not given beside the values. Put shortly:
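Baculovirus-purified human recombinant Top1 was incubated for 20 min at 25 °C, with compounds at various concentrations, with about 2 nM of a 117-bp oligonucleotide 3′-end-labeled with [α-³²P]dGTP. Reactions were stopped with 0.5% SDS and run on 20% denaturing PAGE. Cleavage bands were phosphorimaged and graded semiquantitatively against 1 μM camptothecin.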

The target of test [2] is T2, Tyrosyl-DNA phosphodiesterase 1 (Homo sapiens, UniProt Q9NUW8). The test is described as follows: Inhibition of human Tdp1 in Tdp1-deficient chicken DT40 whole cell extract using 5'-[32P]-labeled single-stranded DNA oligonucleotide containing 3'-phosphotyrosine as substrate after 15 mins by PAGE analysis.
Test [3] concerns the target T2, Tyrosyl-DNA phosphodiesterase 1. Nature of the test: Binding affinity to human recombinant Tdp1 at 0.4 to 33 uM by surface plasmon resonance spectroscopy analysis. Put shortly: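 Amine-coupled to a CM5 chip to about 4000 RU; before coupling, Tdp1 (1 μM) was preloaded for 20 min with 2 μM 3′-phosphate 14-mer in 10 mM sodium acetate pH 4.5 to shield the active site, then the oligo was stripped with 1 M NaCl. Analyte was injected in 10 mM Hepes, 150 mM NaCl, 0.01% Tween 20, 5% DMSO, pH 7.5, at 30 μL/min, 25 °C. Responses were corrected against a Tdp1-free reference surface, buffer cycles and DMSO calibration.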

For test [4] the target is unchanged. Nature of the test: Inhibition of human recombinant Tdp1 using 5'-[32P]-labeled single-stranded DNA oligonucleotide containing 3'-phosphotyrosine as substrate assessed as prevention of generation of oligonucleotide with free 3'-phosphate after 15 mins by PAGE analysis.
The nature of test [5]: Growth inhibition of human NCI60 cells. The format is functional.

T2 sequence (Q9NUW8 whole entry): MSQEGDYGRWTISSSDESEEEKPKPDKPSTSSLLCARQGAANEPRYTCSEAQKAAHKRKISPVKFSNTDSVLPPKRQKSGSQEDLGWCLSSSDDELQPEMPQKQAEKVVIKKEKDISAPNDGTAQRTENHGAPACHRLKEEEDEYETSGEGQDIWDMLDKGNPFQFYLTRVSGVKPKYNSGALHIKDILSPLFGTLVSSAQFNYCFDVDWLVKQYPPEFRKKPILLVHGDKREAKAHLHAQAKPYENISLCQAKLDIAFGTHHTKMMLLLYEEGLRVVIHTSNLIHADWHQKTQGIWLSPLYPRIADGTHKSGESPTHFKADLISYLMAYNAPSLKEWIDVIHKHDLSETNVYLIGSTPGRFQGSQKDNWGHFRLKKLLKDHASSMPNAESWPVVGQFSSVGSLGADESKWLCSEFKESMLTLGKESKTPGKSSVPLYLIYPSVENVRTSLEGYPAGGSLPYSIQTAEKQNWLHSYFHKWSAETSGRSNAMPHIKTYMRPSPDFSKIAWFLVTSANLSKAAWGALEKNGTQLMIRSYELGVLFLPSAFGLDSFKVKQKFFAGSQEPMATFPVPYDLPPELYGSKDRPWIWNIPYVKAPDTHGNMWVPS

Regarding `NCCCn1c2c(c3ccccc3c1=O)C(=O)c1ccccc1-2`, the inhibition in test [1] (concentration not given here) worked out at 75%. Also, in test [2], the pIC50 was 4.53. In addition, in test [3], the outcome was Active.
For the compound `NCCCCCCCCCCCCn1c2c(c3ccccc3c1=O)C(=O)c1ccccc1-2`, the inhibition in test [1] (concentration not given here) stood at 0%. Besides, the pIC50 in test [4] is 4.82; in test [2] it was 4.48.
For `NCCCCCn1c2c(c3ccccc3c1=O)C(=O)c1ccccc1-2` the same measures were 0%, 4.76 and 4.55.
Consider `NCCCCCCCCCn1c2c(c3ccccc3c1=O)C(=O)c1ccccc1-2`, for which the inhibition in test [1] (concentration not given here) was 0%; in test [4], “Dose-dependent effect”. In addition, the pIC50 in test [4] was 4.33; in test [2], 4.32.
For `NCCCCn1c2c(c3ccccc3c1=O)C(=O)c1ccccc1-2`, the inhibition in test [1] (concentration not given here) came out at 75%. For the same compound, the pIC50 in test [2] was 4.63.
Consider `NCCCCCCCCn1c2c(c3ccccc3c1=O)C(=O)c1ccccc1-2`, for which the inhibition in test [1] (concentration not given here) stood at 20%. Further, the pIC50 is 4.32 in test [4] and 4.31 in test [2].
For `NCCCCCCCCCCn1c2c(c3ccccc3c1=O)C(=O)c1ccccc1-2` the same measures were 0%, 4.85 and 4.67.
`COc1cc2c3c(n(CCCNS(=O)(=O)c4ccccc4)c(=O)c2cc1OC)-c1ccccc1C3=O`: the 50% growth inhibitory concentration (GI50) in test [5] was determined as 1.35 µM. Further, the inhibition in test [1] (concentration not given here) amounted to 75%. Moreover, in test [4], the pIC50 was less than 3.95.
As to `NCCCCCCn1c2c(c3ccccc3c1=O)C(=O)c1ccccc1-2`, the inhibition in test [1] (concentration not given here) came out at 50%. In addition, the negative-log IC50 (pIC50) was 4.60 in test [4] and 4.46 in test [2].
In test [5], `COC(=O)c1ccc2c(c1)C(=O)c1c-2n(CCCNS(=O)(=O)c2ccccc2)c(=O)c2cc(OC)c(OC)cc12` showed a GI50 of 12.6 µM. Further, the inhibition in test [1] (concentration not given here) is 0%. Besides, the negative-log IC50 (pIC50) in test [4] is less than 3.95.
For the compound `O=C1c2cc(-c3ccccc3)ccc2-c2c1c1ccc([N+](=O)[O-])cc1c(=O)n2CCCNS(=O)(=O)c1ccccc1`, the concentration for 50% growth inhibition (GI50) in test [5] is 0.55 µM. The inhibition in test [1] (concentration not given here) amounted to 0%. In addition, the negative-log IC50 (pIC50) in test [4] was less than 3.95.
For `O=C1c2ccccc2-c2c1c1cc3c(cc1c(=O)n2CCCNS(=O)(=O)c1ccccc1)OCO3` the same measures were 0.617 µM, 50% and less than 3.95.
Regarding `NCCCCCCCCCCCn1c2c(c3ccccc3c1=O)C(=O)c1ccccc1-2`, the inhibition in test [1] (concentration not given here) was found to be 20%. Further, the pIC50 in test [4] was 4.89; in test [2], 4.85.
As to `NCCCCCCCn1c2c(c3ccccc3c1=O)C(=O)c1ccccc1-2`, in test [1] (concentration not given here), the inhibition turned out to be 0%. Besides, the figures for the negative-log IC50 (pIC50) in test [4] and in test [2] were 4.54 and 4.51, respectively.
For `NCCn1c2c(c3ccccc3c1=O)C(=O)c1ccccc1-2` the same measures were 75%, 4.26 and 4.11.
In turn, `O=C1c2ccccc2-c2c1c1ccc([N+](=O)[O-])cc1c(=O)n2CCCNS(=O)(=O)c1ccccc1` gave a GI50 in test [5] of 0.046 µM. Besides, the inhibition in test [1] (concentration not given here) stood at 100%. Besides, the negative logarithm of the IC50 (pIC50) in test [4] was less than 3.95.
Regarding `O=C1c2ccccc2-c2c1c1ccccc1c(=O)n2CCCCCCCCCCCCNS(=O)(=O)c1ccccc1`, in test [1], the inhibition entry is “inactive”. Further, in test [4], the negative-log IC50 (pIC50) is less than 3.95.
For `O=C1c2ccccc2-c2c1c1ccccc1c(=O)n2CCCNS(=O)(=O)c1ccc(Br)cc1` the same measures were “inactive” and less than 3.95.
In the case of `Cc1ccc(S(=O)(=O)NCCCCCCCCCCCn2c3c(c4ccccc4c2=O)C(=O)c2ccccc2-3)cc1`, the inhibition result in test [1] was “inactive”. Further, the pIC50 in test [4] is less than 3.95.
